Results: PubChem BioAssay AID504831 (Southern Research Specialized Biocontainment Screening …, 2011)

Each molecule was assayed on Bladder 5637 cells viability, CellTiter-Glo, 72 h (assay: viability of human bladder carcinoma cells – cell-based, set 3, cytotoxicity control for bacterial capsule biogenesis inhibitors, dose response (AID 504831)).
Method in brief: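 Test system: Human bladder carcinoma 5637 cell line | Compound dosing: 8 doses, 2.3–300 µM | Timing: 72 h treatment | Measured by: CellTiter-Glo luminescence | Read-out: CC50 from viability relative to cell control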
Work on `CCOc1ccc(-c2cc(NC(=O)c3cccc(Cl)c3)c(C(=O)O)s2)cc1` yielded a CC50 of 83.9 µM.
Molecule `O=C(Nc1cc(-c2ccccc2)sc1C(=O)O)c1cc(Cl)c2c(c1)OCCO2` has a CC50 of 242 µM.
In the case of `CCOc1ccc(-c2cc(NC(=O)c3ccc(OC)c(OC)c3)c(C(=O)O)s2)cc1`, the CC50 was 82.8 µM.
In the case of `O=C(Nc1cc(-c2ccccc2)sc1C(=O)O)c1cc2ccccc2o1`, the CC50 was 167 µM.
With `O=C(O)c1sc(-c2ccccc2)cc1NC(=O)C1CCCCC1` the CC50 was 115 µM.
With `Cc1c(C(=O)Nc2cc(-c3ccccc3)sc2C(=O)O)oc2ccccc12` the CC50 was 48.7 µM.
With `O=C(Nc1cc(-c2ccccc2)sc1C(=O)O)c1cccs1` the CC50 was 89.3 µM.
In the case of `O=C(Nc1cc(-c2ccccc2)sc1C(=O)O)c1ccc(Br)o1`, the CC50 was 104 µM.
For `Cc1ccc(C(=O)Nc2cc(-c3ccccc3)sc2C(=O)O)s1`, the CC50 was 63.6 µM.
With `COC(=O)c1sc(-c2ccccc2)cc1NC(=O)c1c(F)cccc1F` the CC50 was 10.4 µM.
`O=C(Nc1cc(-c2ccccc2)sc1C(=O)O)c1ccc(Cl)s1` was tested, and the CC50 was 71.5 µM.
With `O=C(O)c1sc(-c2ccccc2)cc1NC(=O)C1CCCC1` the CC50 was 169 µM.
For `O=C(Nc1cc(-c2ccccc2)sc1C(=O)O)c1cccc(F)c1`, the CC50 was 76.9 µM.
`O=C(Nc1cc(-c2ccccc2)sc1C(=O)O)c1cccc(Cl)c1` showed a CC50 of 52.6 µM.
In the case of `O=C(Nc1cc(-c2ccccc2)sc1C(=O)O)c1ccc2c(c1)OCCO2`, the CC50 was 82.1 µM.
Work on `Cc1onc(-c2ccccc2)c1C(=O)Nc1cc(-c2ccccc2)sc1C(=O)O` yielded a CC50 of 52.6 µM.
